The record followed here is ChEMBL document CHEMBL2062515, “Synthesis and evaluation of novel radioligands for positron emission tomography imaging of metabotropic glutamate receptor subtype 1 (mGluR1) in rodent brain” (J Med Chem, 2012).

In data set [1] the target is Metabotropic glutamate receptor 5 (Rattus norvegicus, UniProt P31424). The data set is described as follows: Displacement of [11C]-ABP688 from mGluR5 in Sprague-Dawley rat brain homogenates after 1 hr by gamma counting. It counts as tissue-based. Summed up: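 mGluR5 competition in same rat brain homogenate, run as mGluR1 assay but with [¹¹C]ABP688-type radioligand: 1 h room temperature incubation, filtration through PEI-treated glass fiber filters, gamma counting, nonlinear regression for IC50.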

Data set [2] concerns the target Metabotropic glutamate receptor 1 (Rattus norvegicus, UniProt P23385). The experiment in a line: Displacement of 4-[18F]fluoro-N-[4-(6-(isopropylamino)pyrimidin-4-yl)-1,3-thiazol-2-yl]-N-methylbenzamide from mGluR1 in Sprague-Dawley rat brain homogenates after 1 hr. Type of data set: tissue-based. Summed up:
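Rat whole-brain homogenate (washed pellets in 50 mM Tris-HCl pH 7.4, 120 mM NaCl; diluted to 100 mg/mL in Tris-HCl with NaCl, KCl, MgCl₂, CaCl₂) incubated 1 h, room temperature with [¹⁸F]-ligand (3 nM in PBS) and competitor […] in 0.1% DMSO. Filtration on PEI-treated GF/C, gamma counting; Kd by Scatchard; IC50/Ki by nonlinear regression; duplicate, mean SE.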

A short description of data set [3]: Lipophilicity, log D of the compound in octanol-phosphate buffer at pH 7.4 by Shake flask method. Type of data set: physicochemical. Summed up:
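Radioligand shaken with n-octanol and 0.1 M sodium phosphate buffer pH 7.4 (3.0 g each), vortex 3 min room temperature, centrifuged 2330g 5 min; phases weighed and counted, octanol repartitioned until constant. LogD = log(cpm/g octanol / cpm/g buffer); triplicate.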

Data set [4] concerns the target Metabotropic glutamate receptor 1 (Rattus norvegicus) (UniProt P23385). The data set is described as follows: Binding affinity to mGluR1 in Sprague-Dawley rat striatum at 0.4 MBq after 30 mins by autoradiography. Summed up:
(§1)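 Sections were 20 μm rat brain slices, preincubated 20 min at room temperature in 50 mM Tris-HCl pH 7.4 containing 1.2 mM MgCl₂ and 2 mM CaCl₂. Incubation was 30 min at room temperature with an ¹⁸F radioligand at 0.4 MBq (5 pM or 4 pM), with or without JNJ-16259685 (1 μM). Sections were washed 3 × 5 min in cold buffer, rinsed in cold distilled water and air-dried cold.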

For data set [5] the target is unchanged. The data set is described as follows: Binding affinity to mGluR1 in Sprague-Dawley rat brain stem at 0.4 MBq after 30 mins by autoradiography. Type of data set: tissue-based.
Data set [6] has the same target. The data set is described as follows: Binding affinity to mGluR1 in Sprague-Dawley rat striatum at 0.4 MBq after 30 mins by autoradiography in presence of JNJ16259685. As to conditions: 0.4 M, tested as the 18F-labelled form. Summed up: as §1
The target is the same in data set [7]. The experiment in a line: Binding affinity to mGluR1 in Sprague-Dawley rat cerebellum at 0.4 MBq after 30 mins by autoradiography.
Data set [8] has the same target. The data set is described as follows: Binding affinity to mGluR1 in Sprague-Dawley rat cerebellum at 0.4 MBq after 30 mins by autoradiography in presence of JNJ16259685.
The target is the same in data set [9]. The experiment in a line: Binding affinity to mGluR1 in Sprague-Dawley rat thalamus at 0.4 MBq after 30 mins by autoradiography. Summed up: as §1
For data set [10] the target is unchanged. The experiment in a line: Binding affinity to mGluR1 in Sprague-Dawley rat brain stem at 0.4 MBq after 30 mins by autoradiography in presence of JNJ16259685. As to conditions: 0.4 M, tested as the 18F-labelled form. Type of data set: tissue-based. Summed up:
as §1

For data set [11] the target is unchanged. The data set is described as follows: Binding affinity to mGluR1 in Sprague-Dawley rat thalamus at 0.4 MBq after 30 mins by autoradiography in presence of JNJ16259685. As to conditions: 0.4 M, tested as the 18F-labelled form. The gist of the method: as §1
For data set [12] the target is unchanged. The data set is described as follows: Binding affinity to mGluR1 in Sprague-Dawley rat brain stem at 9.2 MBq after 30 mins by autoradiography. It counts as tissue-based. As to conditions: 9.2 M, tested as the 11C-labelled form. The gist of the method:
(§2)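 Rat brain sections (20 μm) were preincubated 20 min at room temperature in 50 mM Tris-HCl pH 7.4 with 1.2 mM MgCl₂ and 2 mM CaCl₂. They were then incubated 30 min at room temperature in fresh buffer with the ¹¹C radioligand (9.2 MBq, 0.5 nM), with or without JNJ-16259685 (1 μM) to define specific binding. Sections were washed 3 × 5 min in cold buffer, dipped in cold water and dried with cold air.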

Data set [13] shares this target. The experiment in a line: Binding affinity to mGluR1 in Sprague-Dawley rat striatum after 30 mins by autoradiography in presence of JNJ16259685. The conditions noted are these: tested as the 11C-labelled form.
The target is the same in data set [14]. The data set is described as follows: Binding affinity to mGluR1 in Sprague-Dawley rat striatum at 9.2 MBq after 30 mins by autoradiography. The conditions noted are these: 9.2 M, tested as the 11C-labelled form. The gist of the method: as §2
Data set [15] has the same target. The data set is described as follows: Binding affinity to mGluR1 in Sprague-Dawley rat brain stem after 30 mins by autoradiography in presence of JNJ16259685. The conditions noted are these: tested as the 11C-labelled form.
Data set [16] shares this target. The data set is described as follows: Binding affinity to mGluR1 in Sprague-Dawley rat cerebellum at 9.2 MBq after 30 mins by autoradiography. The conditions noted are these: 9.2 M, tested as the 11C-labelled form. Summed up:
as §2

For data set [17] the target is unchanged. The data set is described as follows: Binding affinity to mGluR1 in Sprague-Dawley rat cerebellum at 9.2 MBq after 30 mins by autoradiography relative to control in presence of JNJ16259685. The conditions noted are these: 9.2 M, tested as the 11C-labelled form. Summed up: as §2
For data set [18] the target is unchanged. The experiment in a line: Binding affinity to mGluR1 in Sprague-Dawley rat thalamus after 30 mins by autoradiography in presence of JNJ16259685. As to conditions: tested as the 11C-labelled form.
For data set [19] the target is unchanged. The experiment in a line: Binding affinity to mGluR1 in Sprague-Dawley rat brain at 9.2 MBq after 30 mins by autoradiography relative to control in presence of JNJ16259685. As to conditions: 9.2 M, tested as the 11C-labelled form. Type of data set: tissue-based. The gist of the method:
as §2

Data set [20] shares this target. The data set is described as follows: Binding affinity to mGluR1 in Sprague-Dawley rat thalamus at 9.2 MBq after 30 mins by autoradiography relative to control in presence of JNJ16259685. As to conditions: 9.2 M, tested as the 11C-labelled form. The gist of the method:
as §2

Data set [21] has the same target. The experiment in a line: Binding affinity to mGluR1 in Sprague-Dawley rat thalamus at 9.2 MBq after 30 mins by autoradiography. The conditions noted are these: 9.2 M, tested as the 11C-labelled form. Summed up:
as §2

Data set [22] has the same target. The data set is described as follows: Binding affinity to mGluR1 in Sprague-Dawley rat striatum at 9.2 MBq after 30 mins by autoradiography relative to control in presence of JNJ16259685. As to conditions: 9.2 M, tested as the 11C-labelled form. Summed up: as §2
Data set [23] has the same target. The data set is described as follows: Binding affinity to mGluR1 in Sprague-Dawley rat brain stem at 9.2 MBq after 30 mins by autoradiography relative to control in presence of JNJ16259685. It counts as tissue-based. The conditions noted are these: 9.2 M, tested as the 11C-labelled form. The gist of the method: as §2
Where [24] appears, read: 0.4 M, tested as the 18F-labelled form.
The mark [25] stands for this setting: 9.2 M, in the assay text read “9.2 MBq” for “0.4 MBq”, tested as the 11C-labelled form.

Each structure is given as a SMILES string. pIC50, pKi: −log10 of the molar value. Active and inactive are the calls of the source. The rule behind the calls is not given here. Where only a bound is given, the exact number is not on record here.

Sequence of Metabotropic glutamate receptor 5 (P31424 whole entry): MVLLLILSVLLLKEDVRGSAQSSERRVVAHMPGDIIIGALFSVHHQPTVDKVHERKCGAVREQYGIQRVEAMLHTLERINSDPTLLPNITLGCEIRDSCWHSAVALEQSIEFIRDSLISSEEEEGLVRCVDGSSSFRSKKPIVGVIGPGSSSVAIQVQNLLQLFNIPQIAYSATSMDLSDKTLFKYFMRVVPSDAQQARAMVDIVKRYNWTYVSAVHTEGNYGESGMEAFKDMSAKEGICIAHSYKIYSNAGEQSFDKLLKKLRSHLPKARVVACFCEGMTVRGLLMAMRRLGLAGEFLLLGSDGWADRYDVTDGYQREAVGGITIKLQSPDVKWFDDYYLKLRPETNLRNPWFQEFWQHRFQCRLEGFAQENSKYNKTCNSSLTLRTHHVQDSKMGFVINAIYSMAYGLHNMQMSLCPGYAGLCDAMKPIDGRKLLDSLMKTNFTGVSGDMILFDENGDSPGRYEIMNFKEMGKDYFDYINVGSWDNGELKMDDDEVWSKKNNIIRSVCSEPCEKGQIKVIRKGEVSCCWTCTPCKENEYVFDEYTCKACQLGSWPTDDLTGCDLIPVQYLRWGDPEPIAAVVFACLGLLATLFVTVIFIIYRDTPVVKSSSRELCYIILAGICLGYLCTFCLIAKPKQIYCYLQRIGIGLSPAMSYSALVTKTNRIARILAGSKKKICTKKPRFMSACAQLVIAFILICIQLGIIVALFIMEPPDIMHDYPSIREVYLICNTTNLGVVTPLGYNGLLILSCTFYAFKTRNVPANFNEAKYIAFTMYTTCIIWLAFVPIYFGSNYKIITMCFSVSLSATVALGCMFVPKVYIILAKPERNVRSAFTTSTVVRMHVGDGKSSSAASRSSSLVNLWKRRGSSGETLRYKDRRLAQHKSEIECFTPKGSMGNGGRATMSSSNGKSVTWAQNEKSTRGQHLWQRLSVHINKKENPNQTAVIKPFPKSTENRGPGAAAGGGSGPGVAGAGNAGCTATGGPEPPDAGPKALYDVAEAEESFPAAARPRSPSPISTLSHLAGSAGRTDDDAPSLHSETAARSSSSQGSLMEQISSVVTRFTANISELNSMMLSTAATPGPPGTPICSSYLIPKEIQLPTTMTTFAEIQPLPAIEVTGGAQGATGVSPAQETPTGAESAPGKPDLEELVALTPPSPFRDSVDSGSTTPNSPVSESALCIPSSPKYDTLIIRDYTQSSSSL
Sequence of Metabotropic glutamate receptor 1 (Rattus norvegicus) (P23385 19-1199 limits assumed): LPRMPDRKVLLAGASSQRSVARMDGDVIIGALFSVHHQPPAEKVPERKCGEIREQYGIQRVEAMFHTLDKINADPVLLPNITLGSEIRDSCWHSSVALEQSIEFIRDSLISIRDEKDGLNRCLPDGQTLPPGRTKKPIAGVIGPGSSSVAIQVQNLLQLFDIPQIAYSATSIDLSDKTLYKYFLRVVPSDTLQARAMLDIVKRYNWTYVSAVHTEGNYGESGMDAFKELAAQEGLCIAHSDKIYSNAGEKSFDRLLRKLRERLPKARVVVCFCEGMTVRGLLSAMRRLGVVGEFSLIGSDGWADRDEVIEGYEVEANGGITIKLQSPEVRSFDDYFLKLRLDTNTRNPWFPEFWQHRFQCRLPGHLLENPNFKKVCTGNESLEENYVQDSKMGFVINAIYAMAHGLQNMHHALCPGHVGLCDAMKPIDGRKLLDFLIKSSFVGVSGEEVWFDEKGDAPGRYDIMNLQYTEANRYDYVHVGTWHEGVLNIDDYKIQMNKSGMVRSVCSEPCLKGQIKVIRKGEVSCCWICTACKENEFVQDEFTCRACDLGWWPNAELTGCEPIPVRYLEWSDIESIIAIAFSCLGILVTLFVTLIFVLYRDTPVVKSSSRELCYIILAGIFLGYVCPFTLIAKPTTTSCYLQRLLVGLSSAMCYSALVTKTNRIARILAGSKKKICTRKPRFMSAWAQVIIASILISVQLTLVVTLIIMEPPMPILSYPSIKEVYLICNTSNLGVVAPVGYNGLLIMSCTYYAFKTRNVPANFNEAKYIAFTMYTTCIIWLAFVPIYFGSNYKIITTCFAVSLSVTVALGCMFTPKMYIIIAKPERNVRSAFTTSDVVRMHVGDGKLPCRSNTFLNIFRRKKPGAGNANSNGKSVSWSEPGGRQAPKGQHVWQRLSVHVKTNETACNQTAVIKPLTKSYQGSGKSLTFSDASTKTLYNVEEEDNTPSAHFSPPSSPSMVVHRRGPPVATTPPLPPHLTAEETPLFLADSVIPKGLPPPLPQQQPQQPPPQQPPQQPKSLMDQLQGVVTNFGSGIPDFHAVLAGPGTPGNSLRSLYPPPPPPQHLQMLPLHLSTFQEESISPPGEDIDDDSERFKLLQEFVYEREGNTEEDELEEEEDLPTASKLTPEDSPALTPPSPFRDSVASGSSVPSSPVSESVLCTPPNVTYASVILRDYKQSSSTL
Sequence of Metabotropic glutamate receptor 1 (P23385 whole entry): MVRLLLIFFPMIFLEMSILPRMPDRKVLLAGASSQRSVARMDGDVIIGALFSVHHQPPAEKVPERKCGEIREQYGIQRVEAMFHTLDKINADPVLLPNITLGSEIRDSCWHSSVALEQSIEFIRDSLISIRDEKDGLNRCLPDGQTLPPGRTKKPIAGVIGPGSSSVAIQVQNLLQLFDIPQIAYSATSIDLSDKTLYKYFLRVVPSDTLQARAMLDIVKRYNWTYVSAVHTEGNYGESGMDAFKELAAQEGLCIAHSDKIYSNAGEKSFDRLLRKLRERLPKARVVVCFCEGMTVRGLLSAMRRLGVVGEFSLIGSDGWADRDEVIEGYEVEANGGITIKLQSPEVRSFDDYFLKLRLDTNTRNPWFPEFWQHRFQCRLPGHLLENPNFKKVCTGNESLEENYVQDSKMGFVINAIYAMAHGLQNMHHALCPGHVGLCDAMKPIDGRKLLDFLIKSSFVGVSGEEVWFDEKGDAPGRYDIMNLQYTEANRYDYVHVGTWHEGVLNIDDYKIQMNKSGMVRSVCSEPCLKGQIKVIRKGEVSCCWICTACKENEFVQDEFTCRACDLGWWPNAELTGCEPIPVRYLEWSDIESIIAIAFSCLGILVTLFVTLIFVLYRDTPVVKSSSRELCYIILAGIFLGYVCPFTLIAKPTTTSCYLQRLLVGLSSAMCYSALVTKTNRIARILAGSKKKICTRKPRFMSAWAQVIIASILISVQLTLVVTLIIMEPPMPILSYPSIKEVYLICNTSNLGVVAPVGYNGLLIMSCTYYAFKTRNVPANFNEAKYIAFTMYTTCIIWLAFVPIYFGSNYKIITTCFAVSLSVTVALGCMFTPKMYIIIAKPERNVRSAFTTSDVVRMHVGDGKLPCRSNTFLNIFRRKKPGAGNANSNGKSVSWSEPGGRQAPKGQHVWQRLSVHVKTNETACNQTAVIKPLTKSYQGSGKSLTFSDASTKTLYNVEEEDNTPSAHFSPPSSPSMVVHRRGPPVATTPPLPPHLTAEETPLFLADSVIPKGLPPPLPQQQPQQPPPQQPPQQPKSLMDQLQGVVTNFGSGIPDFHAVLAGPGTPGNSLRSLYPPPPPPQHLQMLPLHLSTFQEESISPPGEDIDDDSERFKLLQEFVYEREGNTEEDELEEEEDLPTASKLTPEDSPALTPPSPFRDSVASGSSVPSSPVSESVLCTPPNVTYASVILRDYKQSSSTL

Turning to `CC(C)Nc1cc(-c2csc(N(C)C(=O)c3ccc(F)cc3)n2)ncn1`, the pIC50 is under 5.00 in [1] and 7.86 in data set [2]. The same compound had a pKi in data set [2] of 8.27. This compound also displayed a logD in data set [3] of 1.45.

For the compound `CC(C)Nc1cc(-c2csc(N(C)C(=O)c3ccc(OCCCF)cc3)n2)ncn1`, the result in data set [4] (setting [24]), in [5] (setting [24]), in data set [7] (setting [24]) and in data set [9] (setting [24]) was Active. The pIC50 in [1] and in data set [2] was under 5.00 throughout. The result in [6], in [8] (setting [24]), in [10] and in data set [11] was inactive. In [2], the pKi is under 5.30. The compound further registered a logD in [3] of 2.8.

With `COc1ccc(C(=O)N(C)c2nc(-c3cc(NC(C)C)ncn3)cs2)cc1`, the result in [12], in [14], in data set [4] (setting [25]), in data set [5] (setting [25]), in data set [16] and in data set [7] (setting [25]) was Active. In addition, the result in data set [9] (setting [25]) and in data set [21] was Active. For the same compound, the result in data set [13], in [15], in data set [18] and in [8] (setting [25]) was inactive. Further, the pIC50 in data set [1] was under 5.00; in data set [2], 7.49. The compound further gave a pKi in data set [2] of 7.90. In data set [3], this compound gave a logD of 2.57. The Activity in data set [17] is 30%; in data set [19], over 70%; in [20], 30%; in [22], 30%; in data set [23] it was 30%.

On to `CC(C)Nc1cc(-c2csc(N(C)C(=O)c3ccc(OCCF)cc3)n2)ncn1`, for which the result in [4] (setting [24]), in [5] (setting [24]), in [7] (setting [24]) and in [9] (setting [24]) was Active. For the same compound, the pIC50 in data set [1] is under 5.00; in data set [2], 6.40. For the same compound, the outcome in [6], in [8] (setting [24]), in [10] and in [11] was inactive. Also, the pKi in [2] was 6.82. The logD in [3] was found to be 2.59.
